In general, inhibition refers to the relative decrease from the control value, in per cent. The IC50 is the concentration needed to halve the response being measured. A higher IC50 goes with weaker potency in that assay. Usually ΔTm stands for the shift of the melting midpoint relative to a reference. The Kd is a measure of binding affinity in units of concentration.

The source made the active and inactive calls. The calls are words filed in the database; no cut-off is given here.

Assay [1] can be described thus: Inhibition of DHX15 mRNA translation in rabbit reticulocyte lysate transfected with DHX15-G4-WT-FL at upto 50 uM incubated for 15 mins by firefly luciferase assay relative to control. It is filed as functional, Oryctolagus cuniculus. Particulars: 0.25 h, up to 50 µM. Summed up: (§1)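 Cell-free translation: in vitro transcribed firefly luciferase reporter RNAs carrying DHX15 5' region (WT or G4-deleted) incubated in rabbit reticulocyte lysate with analyte, dose-dependent; luciferase activity as translation read-out; IC50 from dose-response.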

Assay [2] concerns Reticulocyte. Put plainly: Inhibition of DHX15 mRNA translation in rabbit reticulocyte lysate transfected with DHX15-G4-Del-FL at upto 50 uM incubated for 15 mins by firefly luciferase assay. Particulars: Oryctolagus cuniculus. It is filed as functional, subcellular. A digest of the protocol:
as §1

Assay [3] relates to Quadruplex RNA. Put plainly: Binding affinity to DHX15 rG4 (unknown origin) assessed as induction of RNA G quadruplex formation by measuring increase in intensity at 4 to 20 uM in presence of KCl by circular dichroism method. It counts as nucleic-acid assay. Particulars: dose 4-20 µM.
The test system of assay [4] is Quadruplex RNA. Kind of assay: Displacement of Hoechst 33258 from DHX15 rG4 (unknown origin) at 100 uM measured after 15 mins by FID assay relative to control. It is filed as nucleic-acid assay. A digest of the protocol: (§2)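 Fluorescent intercalator displacement on DHX15 rG4, dose-dependent, using thioflavin T or Hoechst 33258 (groove binder) as probe; displacement measured as loss of probe fluorescence.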

The nature of assay [5]: Inhibition of DHX15 mRNA translation in rabbit reticulocyte lysate transfected with DHX15-G4-WT-FL incubated for 15 mins by firefly luciferase assay. It counts as functional, subcellular, Oryctolagus cuniculus. A digest of the protocol:
as §1

Assay [6] relates to Quadruplex RNA. Kind of assay: Binding affinity to DHX15 rG4 (unknown origin) assessed as thermal stability by measuring change in melting temperature at 50 uM by circular dichroism method. It counts as nucleic-acid assay. A digest of the protocol: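 CD thermal melt of DHX15 rG4 with 50 μM analyte present; stabilization reported as ΔTm.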
(In general: Circular dichroism is the unequal absorption of left and right circularly polarised light.)

In assay [7] the test system is Quadruplex RNA. Kind of assay: Displacement of ThT from DHX15 rG4 (unknown origin) at upto 100 uM measured after 15 mins by FID assay relative to control. It counts as nucleic-acid assay. Summed up:
as §2

Assay [8] has as its target Quadruplex RNA. Put plainly: Binding affinity to DHX15 rG4 (unknown origin) assessed as dissociation constant measured after 320 secs by SPR analysis. It counts as nucleic-acid assay. (SPR reads the build-up and loss of mass on a sensor chip optically.)
Assay [9] can be described thus: Inhibition of DHX15 mRNA translation in rabbit reticulocyte lysate transfected with DHX15-G4-WT-FL at 10 uM incubated for 15 mins by firefly luciferase assay relative to control. Conditions: Oryctolagus cuniculus, 0.25 h. It counts as functional. A digest of the protocol: as §1
The test system of assay [10] is Reticulocyte. Put plainly: Inhibition of DHX15 mRNA translation in rabbit reticulocyte lysate transfected with DHX15-G4-Del-FL at 10 uM incubated for 15 mins by firefly luciferase assay. It is filed as functional, subcellular. Particulars: Oryctolagus cuniculus. Summed up:
as §1

Take `Nc1cc2[nH]c(=O)[nH]c2cc1N1CCCC1`: the “inhibition (INH)” value in assay [1] is recorded as 57%. Moreover, the inhibition result in assay [2] was “inactive”. Further, the result in [3] was Active. For the same compound, the Activity in [4] turned out to be 20%; in [7] it was 50%. In assay [5], this compound returned an IC50 of 22.9 µM. Moreover, in assay [6], the ΔTm amounted to 3.6 °C. Also, the Kd in [8] came to 12.6 µM.

On to `O=C(O)[C@@H]1Cc2ccccc2CN1`, for which, in [8], the Kd is over 100 µM.

With `CN(C)c1ccc(Nc2c3ccc(NC(=O)CCN4CCCC4)cc3nc3cc(NC(=O)CCN4CCCC4)ccc23)cc1`, the inhibition at 10 µM in assay [9] stood at 67%. For the same compound, the inhibition result in [10] was “inactive”.

Take `O=C(O)[C@H]1Cc2ccccc2CN1`: the equilibrium dissociation constant (Kd) in assay [8] is over 100 µM.

(Values after ChEMBL document CHEMBL5532739, “Competitive Microarray Screening Reveals Functional Ligands for the DHX15 RNA G-Quadruplex” (ACS Med Chem Lett, 2024).)
